Kir21 block – inhibitors of mouse Kir2.1 inward-rectifier potassium channel; Inward rectifier potassium channel 2 (Mus musculus), P35561; HEK293-Kir2.1, FluxOR thallium flux fluorescence; hits give low values; B-score at 10 µM; 310,000 tested, 0.85% active; AID 1672, 2009;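 active = fluorescence ratio B-score at or below minus 3 SD of library scores, with starting-brightness B-score within 2 SD, cut at about -4.2 in these data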;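 also: channel flux triggered by added potassium and thallium sulfate stimulus; B-score of peak minus minimum fluorescence over baseline after thallium stimulus; more negative B-score means stronger Kir2.1 block with less thallium influx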
KCNK3 block – human KCNK3 channel inhibitors, primary screen, CHO cells, FluxOR thallium flux, B-score; Potassium channel subfamily K member 3 (Homo sapiens), O14649; 340,000 tested, 0.84% active; AID 602410, 2012; FluxOR fluorescence; hits give low values; B-score at 10 µM;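 active = B-score under library mean minus 4 SD, starting fluorescence ratio at most library mean plus 5 SD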;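 also: more negative B-score means stronger inhibition of thallium flux through KCNK3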
hERG rescue – hERG rescue from dofetilide block, primary screen, cell-based, CHO-hERG, FluxOR thallium flux, dofetilide IC70; Voltage-gated inwardly rectifying potassium channel KCNH2 (Homo sapiens), Q12809; dofetilide IC70 present; activation (rescue from dofetilide block), less the hit threshold, % at 10 µM; 310,000 tested, 0.51% active;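 active = activation above the mean of controls blocked by dofetilide plus 5 SD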;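 also: thallium influx through hERG after potassium depolarization seen as dye fluorescence rise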
Target sequence (Q12809 whole entry, looked up): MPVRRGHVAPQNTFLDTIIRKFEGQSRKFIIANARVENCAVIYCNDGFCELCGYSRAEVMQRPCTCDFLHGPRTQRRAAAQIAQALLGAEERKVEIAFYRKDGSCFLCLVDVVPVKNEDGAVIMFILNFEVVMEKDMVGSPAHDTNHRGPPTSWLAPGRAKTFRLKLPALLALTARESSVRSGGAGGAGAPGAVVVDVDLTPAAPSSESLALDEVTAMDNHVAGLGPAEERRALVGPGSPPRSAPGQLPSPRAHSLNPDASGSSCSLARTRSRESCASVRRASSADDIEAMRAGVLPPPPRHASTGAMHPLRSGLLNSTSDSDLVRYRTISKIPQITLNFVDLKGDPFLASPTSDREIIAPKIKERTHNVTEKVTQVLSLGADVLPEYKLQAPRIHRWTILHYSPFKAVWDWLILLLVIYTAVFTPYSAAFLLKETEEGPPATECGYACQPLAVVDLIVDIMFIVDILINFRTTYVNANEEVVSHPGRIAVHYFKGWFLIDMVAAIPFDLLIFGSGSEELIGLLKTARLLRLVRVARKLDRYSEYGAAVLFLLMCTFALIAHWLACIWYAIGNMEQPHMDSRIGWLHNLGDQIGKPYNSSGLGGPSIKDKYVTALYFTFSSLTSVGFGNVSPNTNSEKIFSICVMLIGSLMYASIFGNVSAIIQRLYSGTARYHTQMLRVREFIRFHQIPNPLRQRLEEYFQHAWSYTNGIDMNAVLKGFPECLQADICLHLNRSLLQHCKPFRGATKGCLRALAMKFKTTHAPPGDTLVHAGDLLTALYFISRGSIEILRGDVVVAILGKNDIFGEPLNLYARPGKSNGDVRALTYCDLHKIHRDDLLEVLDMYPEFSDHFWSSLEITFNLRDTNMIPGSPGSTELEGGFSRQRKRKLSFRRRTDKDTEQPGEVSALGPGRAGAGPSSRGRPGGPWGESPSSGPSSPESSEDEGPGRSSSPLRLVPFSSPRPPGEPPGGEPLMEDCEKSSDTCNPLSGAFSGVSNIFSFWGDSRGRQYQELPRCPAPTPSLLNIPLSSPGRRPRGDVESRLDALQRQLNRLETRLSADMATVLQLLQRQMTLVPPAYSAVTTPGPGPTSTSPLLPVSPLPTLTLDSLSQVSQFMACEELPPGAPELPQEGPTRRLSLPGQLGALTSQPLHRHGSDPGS
KCNQ1 inh – inhibitors of human KCNQ1 channel, primary screen, cell-based, thallium flux, high-throughput | Potassium voltage-gated channel subfamily KQT member 1 (Homo sapiens), P51787 | CHO-K1 KCNQ1, FluxOR thallium flux fluorescence; hits give high values | B-score at 10 µM | 310,000 tested, 1.3% active;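 active = compounds whose thallium flux B-score, printed positive for inhibition, exceeds three library SD while starting fluorescence stays within three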;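 also: channel opened by potassium depolarization with thallium stimulus after 20 min compound exposure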
KCNK9 block – KCNK9 potassium channel inhibitors, primary screen, HEK293 cells, thallium flux | B-score at 10 µM | FluxOR thallium flux fluorescence; hits give low values | AID 488922, 2010 | 310,000 tested, 1.2% active | Potassium channel subfamily K member 9 (Homo sapiens), Q9NPC2;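 active = ratio B-score over 3 SD below the library mean, with starting fluorescence within 5 SD of its mean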;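 also: negative B-score means less thallium flux so channel inhibition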
KCNQ1 pot – potentiators or activators of KCNQ1 channel, primary screen, cell-based, thallium flux, high-throughput; CHO-K1 KCNQ1, thallium flux FluxOR fluorescence; hits give high values; B-score at 10 µM; 310,000 tested, 0.35% active; AID 2648, 2010;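 active = fluorescence ratio B-score, a plate-corrected score, at least three library SD, with initial intensity B-score within 5 SD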
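Test system: CHO-K1 cells stably expressing KCNQ1 / Medium: assay buffer / Also added: depolarizing K+/Tl+ stimulus, K2SO4 and Tl2SO4 each 12.5 mM in 5x stock / Incubation: 90 min dye loading and 20 min compound exposure, both at room temperature / Signal: thallium influx via FluxOR fluorescence, kinetic imaging / Evaluation: B score of baseline-normalized fluorescence ratio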
Numbers stand for hits; n = inactive; x = not tested or not shown. Most compounds without a hit are left out; they make up all but 3.8% or so of the library.

SMILES	Kir21 block	KCNK3 block	hERG rescue	KCNQ1 inh	KCNK9 block	KCNQ1 pot
COc1ccccc1N1C(=O)C2C(C(=O)c3ccccc3)=NN(c3ccccc3)C2C1=O (centres undefined)	n	n	n	6	n	n
CCN(CC)CCCNc1ccc(-c2nnc(-c3ccc(OCC(C)C)cc3)o2)cn1	-6.5	n	n	9	n	n
CN(CCc1cnn(C)c1)Cc1nc(Cc2ccccc2)no1	n	n	n	n	n	n
Cc1cccc(NC(=O)Cn2cnc3c(oc4nc5c(cc43)COC(C)(C)C5)c2=O)c1	n	n	n	n	n	n
COc1ccc(C)cc1NCc1cccc(OC)c1OC	n	n	n	n	n	n
O=C(CCc1ccc(O)c(O)c1)N/N=C/c1ccc2c(c1)OCO2	n	n	n	6	n	n
COc1ccc([N+](=O)[O-])cc1NC(=O)CSCc1cc(C)cc(C)c1	-8.7	n	n	n	n	n
O=c1[nH]c(SCCOc2ccccc2F)nc2ccccc12	n	n	n	n	n	n
O=C(Nc1ccccc1N1CCCC1)c1ccccc1F	n	n	n	n	n	n
COc1cccc(/C=N/Nc2ncnc(Cl)c2N)c1O	n	n	n	n	n	n
Cc1nc2ccc(NC(=O)c3ccc(Cl)c([N+](=O)[O-])c3)cc2s1	n	n	n	n	n	n
N=c1oc2cc(O)ccc2cc1C(=O)Nc1ccc(Br)cc1	n	n	n	8	n	n
CC#CCN(Cc1ccco1)C(=O)c1ccc(OC2CCN(Cc3ccccn3)CC2)cc1	n	n	n	n	n	n
Cc1nc2scc(-c3ccccc3)c2c(=O)n1N=C1C=CC(=O)C=C1	-6.79	x	n	n	n	n
Cc1ccc(CNC(=O)C(CC(C)C)OC(=O)c2ccco2)cc1 (centres undefined)	n	n	n	n	n	n
O=C(CCl)c1ccc2c(c1)CCN2C(=O)C1CC1	-5.7	x	n	n	n	n
CC(NC(=S)Nc1ccc(F)cc1)c1ccccc1 (centres undefined)	n	n	n	n	n	n
CCCn1c2c(c(O)c(C(=O)Nc3ncccc3C)c1=O)CCCC2	n	n	n	n	n	n
COCCN(C(=O)c1ccc2c(c1)S(=O)(=O)N=C1CCCCCN12)c1c(N)n(CC(C)C)c(=O)[nH]c1=O	x	n	x	x	x	x
COc1ccc(CNCCC(c2ccc(OC(C)C)cc2)c2ccccc2OC)cc1OC (centres undefined)	n	n	n	n	n	n
CCN(CC)CC#CCC(C)(c1ccccc1)c1ccccc1	-8.87	n	n	n	n	n
CN1C[C@@H]2C[C@@H](c3cccn3-c3nccs3)N3CCC[C@@]23C1=O	n	n	n	n	n	n
CCOC(=O)c1sc(NN=C(C(=O)OC)C(=O)OC)c(C(=O)OCC)c1C	n	n	9.0	n	n	8
O=C(Nc1cccc(S(=O)(=O)N2CCCCC2)c1)c1cc2ccccc2o1	x	-11	x	x	x	x
COC(=O)c1ccccc1NC(=S)NC(=O)COc1ccccc1Cl	n	n	n	n	n	n
SMILES	Kir21 block	KCNK3 block	hERG rescue	KCNQ1 inh	KCNK9 block	KCNQ1 pot
CCOC(=O)c1cnn(-c2nc3c(C)cccc3s2)c1C(F)(F)F	n	n	n	n	-7.9	n
CCOC(=O)c1ccccc1NC(=O)c1cccc([N+](=O)[O-])c1	n	n	n	n	n	n
C(=C\c1ccco1)/C1=NN(c2ccccc2)C(c2ccco2)C1 (centres undefined)	n	n	n	n	n	n
CCC12CN(S(=O)(=O)c3ccc(C)cc3)CC(CC)(CN(S(=O)(=O)c3ccc(C)cc3)C1)C2=O	n	-9.1	n	n	n	n
Cc1cc(C(=O)NNC(=O)c2ccc(C(F)(F)F)cc2)no1	n	n	n	n	n	n
O=C(Cn1c(=O)oc2cc(S(=O)(=O)N3CCCCCC3)ccc21)NC1CCCCC1	n	n	n	n	n	n
COC(=O)c1cccnc1-n1c(=O)c2cccnc2n(Cc2cccc(OC)c2)c1=O	n	n	n	n	n	n
Cc1ccc(CN(C(=O)c2csnn2)C(C(=O)NC2CCCC2)c2ccc(C)o2)cc1 (centres undefined)	n	n	n	n	-6.79	n
Cc1cc(NC(C)c2ccccc2)n2ncc(-c3ccccc3)c2n1 (centres undefined)	n	n	n	n	n	n
CNC(=O)c1ccccc1Nc1ccc(SC(F)F)cc1	n	n	n	6	n	n
N#C/C(=C/c1ccc(Sc2nc3ccccc3[nH]2)o1)c1ccccc1F	n	n	n	17	n	n
Cc1cccc(NC(=S)NNC(=O)c2csc3c2CCC(C)C3)c1 (centres undefined)	n	n	n	n	n	20
O=C(CN1CCC(C(O)(c2ccccc2)c2ccccc2)CC1)Nc1cc(Cl)ccc1Cl	n	n	n	n	n	n
Cc1ccc(C(C[N+](=O)[O-])c2c(-c3ccccc3O)[nH][nH]c2=O)cc1 (centres undefined)	-9.5	n	n	n	n	n
COc1ccccc1N1CCN(C2CCCN(S(=O)(=O)c3ccc(C)cc3)C2)CC1 (centres undefined)	n	n	n	n	n	n
O=C(Nc1nc(-c2cccc([N+](=O)[O-])c2)cs1)C(c1ccccc1)c1ccccc1	n	n	n	11	n	n
CN(c1ccc(OCC(=O)N2CCN(c3ccc(F)cc3)CC2)cc1)S(=O)(=O)c1cccs1	n	n	n	n	n	n
CN(CCc1ccccc1)C(=O)c1ccc(NC(=O)Cc2ccc(NC(=O)C3CCCN(C(=O)CCc4ccccc4)C3)cc2)cc1 (centres undefined)	x	n	x	x	x	x
Cc1cc(/C=C(/C#N)C(=O)O)c(C)n1-c1cccc2ccccc12	n	n	n	n	n	n
Nc1nc(CSc2nnnn2-c2ccccc2)nc(N2CCCc3ccccc32)n1	x	-10	x	x	x	x
COCC(C)OC(=O)c1c(N)n(CC(C)C)c2nc3ccccc3nc12 (centres undefined)	n	n	n	n	n	n
Cc1ccc(C)c(CN2C(=O)C3(OCCCO3)c3ccccc32)c1	n	n	n	n	n	n
O=C(O)c1ccc2c(c1)C(=O)N(c1cc([N+](=O)[O-])ccn1)C2=O	n	n	5.2	n	n	n
CC(=O)N(Cc1ccccc1C)c1cccc(C)c1C	-4.58	n	n	n	n	n
COc1ccc(CCNC(=O)C(C)c2ccc([N+](=O)[O-])cc2)cc1 (centres undefined)	-4.55	n	n	n	n	n
CN(CC(=O)NCCc1ccc(F)cc1)Cc1ccc(Br)cc1	-6.6	n	n	n	n	n
COc1cccc(OCC(=O)NNC(=O)C(=O)Nc2cccc(C)c2)c1	n	n	17.4	n	n	21
CCC(CC)C(=O)Nc1cccc(SC)c1	n	x	n	n	n	n

Source: PubChem
